The source of these data is ChEMBL document CHEMBL1955726, “Novel Rho kinase inhibitors with anti-inflammatory and vasodilatory activities” (J Pharmacol Exp Ther, 2007).

The target of data set [1] is Glycogen synthase kinase-3 alpha (Homo sapiens, UniProt P49840). Kind of data set: Inhibition of GSK3alpha.
Data set [2] deals with RAC-gamma serine/threonine-protein kinase (Homo sapiens, UniProt Q9Y243). Kind of data set: Inhibition of AKT3.
Data set [3] has as its target Cyclin-dependent kinase 2 (Homo sapiens, UniProt P24941). Nature of the data set: Inhibition of CDK2.
Data set [4] addresses Mitogen-activated protein kinase 10 (Homo sapiens, UniProt P53779). Nature of the data set: Inhibition of JNK3.
The target of data set [5] is Ribosomal protein S6 kinase alpha-5 (Homo sapiens, UniProt O75582). Nature of the data set: Inhibition of MSK1.
In data set [6] the target is RAC-alpha serine/threonine-protein kinase (Homo sapiens, UniProt P31749). Nature of the data set: Inhibition of AKT1.
Sequence of RAC-alpha serine/threonine-protein kinase (P31749 whole entry): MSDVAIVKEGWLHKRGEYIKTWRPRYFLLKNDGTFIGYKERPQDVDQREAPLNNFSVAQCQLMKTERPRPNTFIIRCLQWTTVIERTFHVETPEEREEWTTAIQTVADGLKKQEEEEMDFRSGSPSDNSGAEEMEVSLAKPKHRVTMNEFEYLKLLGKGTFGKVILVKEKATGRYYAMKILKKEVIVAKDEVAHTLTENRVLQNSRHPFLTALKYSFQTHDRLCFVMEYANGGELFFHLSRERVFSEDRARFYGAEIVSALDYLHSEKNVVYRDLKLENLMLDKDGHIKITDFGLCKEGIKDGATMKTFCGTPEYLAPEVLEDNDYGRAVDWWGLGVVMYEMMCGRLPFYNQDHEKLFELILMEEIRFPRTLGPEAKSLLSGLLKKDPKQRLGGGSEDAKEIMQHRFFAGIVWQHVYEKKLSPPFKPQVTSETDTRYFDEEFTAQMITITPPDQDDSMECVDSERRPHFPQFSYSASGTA
In data set [7] the target is T1, Inhibitor of nuclear factor kappa-B kinase subunit beta (Homo sapiens, UniProt O14920).
T1 sequence (O14920 whole entry): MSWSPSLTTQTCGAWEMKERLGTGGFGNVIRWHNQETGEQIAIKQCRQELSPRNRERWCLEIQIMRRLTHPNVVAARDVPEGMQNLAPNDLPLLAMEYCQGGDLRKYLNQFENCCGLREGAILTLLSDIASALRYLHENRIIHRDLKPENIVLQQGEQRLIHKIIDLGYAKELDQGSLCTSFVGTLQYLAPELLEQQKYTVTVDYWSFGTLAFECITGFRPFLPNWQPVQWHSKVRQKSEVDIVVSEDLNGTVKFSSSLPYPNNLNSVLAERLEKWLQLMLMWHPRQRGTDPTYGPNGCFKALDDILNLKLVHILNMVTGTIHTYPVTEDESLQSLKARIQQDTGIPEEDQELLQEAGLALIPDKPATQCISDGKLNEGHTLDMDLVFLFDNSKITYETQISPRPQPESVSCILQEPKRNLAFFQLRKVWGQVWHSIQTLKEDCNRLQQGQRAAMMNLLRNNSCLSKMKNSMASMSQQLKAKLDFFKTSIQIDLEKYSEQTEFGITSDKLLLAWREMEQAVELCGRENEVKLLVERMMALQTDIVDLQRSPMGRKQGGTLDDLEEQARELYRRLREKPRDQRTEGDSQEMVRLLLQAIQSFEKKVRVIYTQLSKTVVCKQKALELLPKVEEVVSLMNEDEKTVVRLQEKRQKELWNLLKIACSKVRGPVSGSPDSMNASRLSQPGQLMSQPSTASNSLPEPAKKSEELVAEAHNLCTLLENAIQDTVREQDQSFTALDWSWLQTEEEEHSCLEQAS
Nature of the data set: Inhibition of IKK2.

In data set [8] the target is Serine/threonine-protein kinase PLK1 (Homo sapiens, UniProt P53350). Nature of the data set: Inhibition of PLK.
Sequence of Serine/threonine-protein kinase PLK1 (P53350 whole entry): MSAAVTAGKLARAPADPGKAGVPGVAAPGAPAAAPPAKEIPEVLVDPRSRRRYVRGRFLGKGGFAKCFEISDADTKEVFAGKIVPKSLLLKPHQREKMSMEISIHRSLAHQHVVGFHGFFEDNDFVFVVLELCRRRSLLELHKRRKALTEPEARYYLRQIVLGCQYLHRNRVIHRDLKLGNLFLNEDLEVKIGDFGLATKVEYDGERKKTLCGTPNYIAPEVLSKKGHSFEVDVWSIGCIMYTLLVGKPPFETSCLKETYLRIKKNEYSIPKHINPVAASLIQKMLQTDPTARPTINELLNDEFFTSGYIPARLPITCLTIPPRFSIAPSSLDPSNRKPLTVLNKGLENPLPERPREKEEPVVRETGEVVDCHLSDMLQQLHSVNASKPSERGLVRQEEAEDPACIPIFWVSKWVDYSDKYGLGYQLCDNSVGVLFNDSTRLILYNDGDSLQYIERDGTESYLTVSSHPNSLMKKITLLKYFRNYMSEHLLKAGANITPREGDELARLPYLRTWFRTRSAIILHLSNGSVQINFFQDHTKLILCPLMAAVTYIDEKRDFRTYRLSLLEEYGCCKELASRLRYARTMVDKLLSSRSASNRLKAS
Data set [9] relates to Rattus norvegicus. Kind of data set: Cardiovascular activity in spontaneously hypertensive rat assessed as increase in heart rate at 0.3 to 3 mg/kg, po. Type of data set: ADME, organism-based. Also noted: dose 0.3-3 mg/kg, route oral. The conditions noted are these: in vivo. The method in brief:
(§1)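 Compound given by oral gavage: 0.3, 1 and 3 mg/kg to spontaneously hypertensive rats, and 1 mg/kg to DOCA salt-treated hypertensive rats. A vehicle group was run alongside. Heart rate and blood pressure were recorded from immediately after dosing as 10-s averages every 5 min. There were 4-6 animals per dose (5 per group in the legend), and the change was taken from each group's baseline.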

For data set [10], the target named is Ribosomal protein S6 kinase alpha-1 (Homo sapiens, UniProt Q15418). Nature of the data set: Inhibition of RSK1.
Sequence of Ribosomal protein S6 kinase alpha-1 (Q15418 whole entry): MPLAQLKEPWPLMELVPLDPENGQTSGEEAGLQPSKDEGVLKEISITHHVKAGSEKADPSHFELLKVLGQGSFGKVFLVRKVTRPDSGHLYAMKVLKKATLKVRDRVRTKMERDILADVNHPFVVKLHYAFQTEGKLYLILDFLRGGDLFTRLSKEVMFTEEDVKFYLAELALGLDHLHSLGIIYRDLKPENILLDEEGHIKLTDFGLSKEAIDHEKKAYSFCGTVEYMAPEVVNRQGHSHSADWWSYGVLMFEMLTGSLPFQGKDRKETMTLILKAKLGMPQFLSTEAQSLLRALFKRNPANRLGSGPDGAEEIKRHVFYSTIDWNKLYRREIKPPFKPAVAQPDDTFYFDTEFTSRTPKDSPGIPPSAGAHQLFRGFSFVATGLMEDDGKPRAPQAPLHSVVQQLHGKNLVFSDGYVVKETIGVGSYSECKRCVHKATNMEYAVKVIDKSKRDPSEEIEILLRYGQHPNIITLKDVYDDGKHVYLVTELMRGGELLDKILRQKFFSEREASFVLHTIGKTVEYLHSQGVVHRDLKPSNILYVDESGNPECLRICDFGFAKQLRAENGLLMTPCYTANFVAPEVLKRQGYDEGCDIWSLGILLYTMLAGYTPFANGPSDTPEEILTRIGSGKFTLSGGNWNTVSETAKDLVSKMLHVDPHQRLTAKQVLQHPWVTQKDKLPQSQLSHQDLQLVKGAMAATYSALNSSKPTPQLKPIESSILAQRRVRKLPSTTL
Data set [11] has as its target Rho-associated protein kinase 2 (Homo sapiens, UniProt O75116). Nature of the data set: Inhibition of human ROCK2.
Data set [12] addresses Rho-associated protein kinase 1 (Homo sapiens, UniProt Q13464). Kind of data set: Inhibition of human recombinant N-terminal his-tagged ROCK1 (3-543) expressed in baculovirus infected Sf9 cells using Biotin-Ahx-AKRRLSSLRA-CONH2 substrate and [gamma-33P]ATP after 90 mins by scintillation proximity assay. On the technique in general: In a scintillation proximity assay essentially only radioactivity close to the scintillant gives light.

Data set [13] relates to primary macrophages (Homo sapiens). Kind of data set: Antiinflammatory activity in human primary monocyte-derived macrophages assessed as inhibition of LPS-induced IL-6 mRNA expression at 10 uM treated 30 mins before LPS stimulation measured after 18 hrs by Northern blotting.
Data set [14] concerns Aorta. Kind of data set: Vasodilatory activity in Sprague-Dawley rat aorta assessed as reversal of KCl/phenylephrine-induced muscle contraction. It is filed as functional, tissue-based.
In data set [15] the test system is Rattus norvegicus. Kind of data set: Antihypertensive activity in normotensive Sprague-Dawley rat assessed as reduction of blood pressure at 1 mg/kg, po after 2 hrs. It is filed as functional.
The subject of data set [16] is Rattus norvegicus. Nature of the data set: Cardiovascular activity in DOCA salt treated rat assessed as increase in heart rate at 1 mg/kg, po. Type of data set: ADME, organism-based. The arrangement: dose 1 mg/kg, route oral. The conditions noted are these: in vivo. The method in brief: as §1
Data set [17] deals with RAC-beta serine/threonine-protein kinase (Homo sapiens, UniProt P31751). Nature of the data set: Inhibition of AKT2.
For data set [18], the system named is Rattus norvegicus. Nature of the data set: Antihypertensive activity in rat assessed as reduction of DOCA salt-induced blood pressure at 1 mg/kg, po after 2 hrs. Type of data set: functional.
The subject of data set [19] is Rattus norvegicus. Nature of the data set: Antihypertensive activity in spontaneously hypertensive rat assessed as reduction of blood pressure at 1 mg/kg, po after 2 hrs. It is filed as functional.

Activity calls are given as the source filed them. The rule behind the calls is not given here.

Sequence of Rho-associated protein kinase 1 (Q13464 whole entry): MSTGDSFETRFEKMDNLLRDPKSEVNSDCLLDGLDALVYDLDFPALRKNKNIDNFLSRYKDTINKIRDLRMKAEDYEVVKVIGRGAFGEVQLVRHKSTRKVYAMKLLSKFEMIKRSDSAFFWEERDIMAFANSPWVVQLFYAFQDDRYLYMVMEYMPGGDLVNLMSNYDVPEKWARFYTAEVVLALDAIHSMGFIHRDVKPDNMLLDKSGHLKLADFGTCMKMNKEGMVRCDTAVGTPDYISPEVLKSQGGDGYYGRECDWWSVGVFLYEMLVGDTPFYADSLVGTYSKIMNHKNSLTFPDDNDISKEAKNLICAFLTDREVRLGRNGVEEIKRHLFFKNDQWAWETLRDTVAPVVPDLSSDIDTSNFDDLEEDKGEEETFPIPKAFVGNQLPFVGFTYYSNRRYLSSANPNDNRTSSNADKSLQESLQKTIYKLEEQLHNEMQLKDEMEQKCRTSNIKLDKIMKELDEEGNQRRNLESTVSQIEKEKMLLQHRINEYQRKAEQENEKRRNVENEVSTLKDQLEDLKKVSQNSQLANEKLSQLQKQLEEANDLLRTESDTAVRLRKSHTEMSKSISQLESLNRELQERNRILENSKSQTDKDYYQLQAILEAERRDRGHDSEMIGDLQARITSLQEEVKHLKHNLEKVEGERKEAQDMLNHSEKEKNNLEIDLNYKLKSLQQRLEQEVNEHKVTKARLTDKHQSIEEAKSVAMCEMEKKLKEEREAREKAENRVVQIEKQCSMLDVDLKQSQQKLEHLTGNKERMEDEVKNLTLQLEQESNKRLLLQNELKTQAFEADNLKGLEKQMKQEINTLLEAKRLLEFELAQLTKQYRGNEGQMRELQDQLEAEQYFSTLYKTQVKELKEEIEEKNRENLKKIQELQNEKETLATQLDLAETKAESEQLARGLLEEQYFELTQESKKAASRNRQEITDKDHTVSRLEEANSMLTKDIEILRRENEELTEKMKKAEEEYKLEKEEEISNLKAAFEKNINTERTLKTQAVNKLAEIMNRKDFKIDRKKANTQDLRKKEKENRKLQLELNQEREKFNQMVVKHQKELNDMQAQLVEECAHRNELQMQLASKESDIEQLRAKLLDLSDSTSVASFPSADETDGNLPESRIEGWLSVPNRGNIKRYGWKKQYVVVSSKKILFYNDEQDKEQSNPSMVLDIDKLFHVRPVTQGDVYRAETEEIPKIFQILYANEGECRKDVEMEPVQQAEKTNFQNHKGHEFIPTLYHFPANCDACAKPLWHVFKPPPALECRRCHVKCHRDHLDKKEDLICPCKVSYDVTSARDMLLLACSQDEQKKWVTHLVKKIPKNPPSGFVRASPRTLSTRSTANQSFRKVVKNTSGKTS
Sequence of Glycogen synthase kinase-3 alpha (P49840 whole entry): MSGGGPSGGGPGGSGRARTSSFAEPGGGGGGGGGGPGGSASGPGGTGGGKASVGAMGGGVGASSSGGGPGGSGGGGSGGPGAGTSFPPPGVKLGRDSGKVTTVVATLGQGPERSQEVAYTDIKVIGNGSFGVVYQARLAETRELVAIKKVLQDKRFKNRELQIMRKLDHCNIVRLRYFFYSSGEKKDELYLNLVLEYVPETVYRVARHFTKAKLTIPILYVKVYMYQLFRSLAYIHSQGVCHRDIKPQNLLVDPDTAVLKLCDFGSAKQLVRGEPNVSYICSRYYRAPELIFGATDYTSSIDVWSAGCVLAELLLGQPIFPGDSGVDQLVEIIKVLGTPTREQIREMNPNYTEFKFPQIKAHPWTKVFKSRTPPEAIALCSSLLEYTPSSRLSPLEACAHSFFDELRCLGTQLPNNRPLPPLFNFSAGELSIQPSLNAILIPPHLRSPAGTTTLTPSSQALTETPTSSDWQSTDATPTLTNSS
Sequence of Mitogen-activated protein kinase 10 (P53779 whole entry): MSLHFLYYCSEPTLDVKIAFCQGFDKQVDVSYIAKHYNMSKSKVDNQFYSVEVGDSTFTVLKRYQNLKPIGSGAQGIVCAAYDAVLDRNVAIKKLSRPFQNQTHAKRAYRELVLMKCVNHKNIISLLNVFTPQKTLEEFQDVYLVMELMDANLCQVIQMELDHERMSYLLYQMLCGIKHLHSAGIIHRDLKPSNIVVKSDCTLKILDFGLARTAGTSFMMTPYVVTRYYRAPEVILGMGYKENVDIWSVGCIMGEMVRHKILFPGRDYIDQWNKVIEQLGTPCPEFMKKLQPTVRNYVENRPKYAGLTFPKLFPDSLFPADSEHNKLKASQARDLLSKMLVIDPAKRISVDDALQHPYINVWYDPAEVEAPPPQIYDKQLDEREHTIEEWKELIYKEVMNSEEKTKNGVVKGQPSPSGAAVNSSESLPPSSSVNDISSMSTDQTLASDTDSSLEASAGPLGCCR
Sequence of RAC-gamma serine/threonine-protein kinase (Q9Y243 whole entry): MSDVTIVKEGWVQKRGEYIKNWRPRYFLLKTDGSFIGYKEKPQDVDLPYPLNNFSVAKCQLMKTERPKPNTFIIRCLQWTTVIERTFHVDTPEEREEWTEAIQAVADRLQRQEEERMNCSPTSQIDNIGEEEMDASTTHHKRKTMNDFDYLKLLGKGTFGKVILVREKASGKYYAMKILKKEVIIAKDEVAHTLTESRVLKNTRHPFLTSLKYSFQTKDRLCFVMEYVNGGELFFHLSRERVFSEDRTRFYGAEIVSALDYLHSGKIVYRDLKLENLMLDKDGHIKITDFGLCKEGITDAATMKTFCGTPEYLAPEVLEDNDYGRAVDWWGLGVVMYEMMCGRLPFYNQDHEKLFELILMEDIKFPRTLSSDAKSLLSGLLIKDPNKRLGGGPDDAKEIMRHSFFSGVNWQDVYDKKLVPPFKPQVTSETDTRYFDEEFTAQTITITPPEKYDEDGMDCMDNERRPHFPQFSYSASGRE

By IC50 is commonly meant the concentration that gives 50% inhibition. Regarding `CCn1c(-c2nonc2N)nc2cnc(Oc3cccc(NC(=O)c4ccc(OCCN5CCOCC5)cc4)c3)cc21` [GSK-269962A], the IC50 in [1] was 1260 nM; in [2] it was 1510 nM; in data set [3], 3500 nM; in data set [4], over 10000 nM; in [5] it was 49 nM; in [6], 955 nM. Further, the half-maximal inhibitory concentration (IC50) in [7] is over 10000 nM; in [8], over 10000 nM; in data set [10], 132 nM. Also, in data set [9], the Activity entry is “Dose-dependent effect”.
For `CCn1c(-c2nonc2N)nc2cncc(-c3ccc(CN)cc3)c21`, the IC50 in data set [11] and in data set [12] was under 10 nM each time. The inhibition result in data set [13] is “Active”.
Turning to `C[C@@H](N)[C@H]1CC[C@H](C(=O)Nc2ccncc2)CC1` [Y-27632], the 50% inhibitory concentration (IC50) in [14] came to 1400 nM. Also, in data set [9], the Activity result is reported as “Dose-dependent effect”.
In the case of `CCn1c(-c2nonc2N)nc2cncc(C(=O)N3CC[C@H](N)C3)c21`, the Activity is 12 mmHg in data set [15]; “Toxic” in data set [16]; 40 mmHg in data set [18]; “Dose-dependent effect” in data set [9]; 40 mmHg in [19]. For the same compound, the IC50 is 9100 nM in data set [1]; 1290 nM in data set [2]; 7000 nM in data set [3]; over 10000 nM in data set [4]; 324 nM in [6]; over 10000 nM in data set [7]. The IC50 in data set [8] is over 10000 nM; in data set [17], 1950 nM; in data set [10] it was 35 nM.
On to `CCn1c(-c2nonc2N)nc2cnccc21`, for which the half-inhibitory concentration (IC50) in data set [11] and in data set [12] was under 10 nM each time. Also, the inhibition result in data set [13] is “Active”.
